Results from ChEMBL document CHEMBL4257465, “Strigolactones: a plant phytohormone as novel anti-inflammatory agents” (Medchemcomm, 2018).
The source made the active and inactive calls. No cut-off for these calls is given here.

Columns and labels:
RAW264.7 [1] = experiment: Antiinflammatory activity in LPS-induced mouse RAW264.7 cells assessed as TNFalpha levels at 1.25 uM pretreated for 2 hrs followed by LPS stimulation and measured after 6 hrs by ELISA (reference value: 4377.1 +/- 318.6 pg/ml); format: functional
In short: (§1)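 RAW264.7 murine macrophages (DMEM, 10% serum, 37 °C, 5% CO2) seeded at 5 × 10^5 cells per well, pretreated 2 h with compound at 10, 5, 2.5 or 1.25 μM (DMSO 0.1% v/v), then LPS (E. coli 0127:B8) 100 ng mL−1 added. Supernatant TNF-α or IL-6 read by mouse ELISA kit after 6, 12 and 24 h. Mean ± SD, n = 3, three independent experiments.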

RAW264.7 [2] = experiment: Antiinflammatory activity in LPS-induced mouse RAW264.7 cells assessed as TNFalpha levels at 2.5 uM pretreated for 2 hrs followed by LPS stimulation and measured after 6 hrs by ELISA (reference value: 4377.1 +/- 318.6 pg/ml); format: functional; in short: as §1
RAW264.7 [3] = experiment: Antiinflammatory activity in LPS-induced mouse RAW264.7 cells assessed as TNFalpha levels at 5 uM pretreated for 2 hrs followed by LPS stimulation and measured after 6 hrs by ELISA (reference value: 4377.1 +/- 318.6 pg/ml); format: functional; in short: as §1
[4] = Cytotoxicity against mouse RAW264.7 cells assessed as cell viability at 10 uM after 48 hrs by MTT assay (reference value: 100%); format: cell-based; settings: read-out: Activity
In short: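 RAW264.7 cells seeded at 4 × 10^3 per well, cultured overnight, exposed to compound (DMSO 0.1% v/v) for 48 h. MTT 0.5 mg mL−1 added for 4 h at 37 °C, formazan dissolved in DMSO, OD570 read. Viability relative to medium-only cells set as 100%. Mean ± SD (n = 5), three independent experiments.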

RAW264.7 [5] = experiment: Antiinflammatory activity in LPS-induced mouse RAW264.7 cells assessed as TNFalpha levels at 5 uM pretreated for 2 hrs followed by LPS stimulation and measured after 24 hrs by ELISA (reference value: 9653.7 +/- 377.3 pg/ml); format: functional; in short: as §1
RAW264.7 [6] = experiment: Antiinflammatory activity in LPS-induced mouse RAW264.7 cells assessed as TNFalpha levels at 2.5 uM pretreated for 2 hrs followed by LPS stimulation and measured after 24 hrs by ELISA (reference value: 9653.7 +/- 377.3 pg/ml); format: functional; in short: as §1
RAW264.7 [7] = experiment: Antiinflammatory activity in LPS-induced mouse RAW264.7 cells assessed as TNFalpha levels at 1.25 uM pretreated for 2 hrs followed by LPS stimulation and measured after 24 hrs by ELISA (reference value: 9653.7 +/- 377.3 pg/ml); format: functional; in short: as §1
Danio rerio [8] = experiment: In-vivo antiinflammatory activity in 4 days post fertilized zebrafish larvae harboring coronilla-eGFP/Lyc-dsRed assessed as reduction in neutrophil recruitment to wounded tail at 5 to 20 uM measured after 3 to 6 hrs by fluorescence microscopic analysis; format: functional, organism-based
In short: (§2)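 Double transgenic neutrophil/macrophage reporter larvae (Coronilla-eGFP/Lyc-dsRed), 4 dpf, tail-cut. […] Neutrophils and macrophages gathering at the wound imaged by fluorescence microscopy at 3 and 6 h. 6–8 larvae per group. Uncut larvae serve as blank, untreated cut larvae as control.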

Danio rerio [9] = experiment: In-vivo antiinflammatory activity in 4 days post fertilized zebrafish larvae harboring coronilla-eGFP/Lyc-dsRed assessed as reduction in macrophage recruitment to wounded tail at 5 to 20 uM measured after 3 to 6 hrs by fluorescence microscopic analysis; format: functional, organism-based; in short: as §2
[10] = molecular target: T1, NF-kappa-B inhibitor alpha (Mus musculus) (UniProt Q9Z1E3); experiment: Inhibition of LPS-induced IkappaBalpha phosphorylation in mouse RAW264.7 cells after 4 hrs by Western blot analysis; format: cell-based
T1 sequence (whole entry): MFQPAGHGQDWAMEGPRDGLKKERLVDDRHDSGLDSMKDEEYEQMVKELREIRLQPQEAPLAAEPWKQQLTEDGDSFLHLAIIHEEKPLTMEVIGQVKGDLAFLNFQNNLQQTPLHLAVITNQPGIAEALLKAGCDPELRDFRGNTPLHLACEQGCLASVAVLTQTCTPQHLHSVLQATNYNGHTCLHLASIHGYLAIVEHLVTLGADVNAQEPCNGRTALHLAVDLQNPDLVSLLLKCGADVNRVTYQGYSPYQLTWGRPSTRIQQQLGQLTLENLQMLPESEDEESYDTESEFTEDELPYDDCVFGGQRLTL
In short: (§3)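 RAW264.7 cells at 2 × 10^6 per well given fresh medium with compound (10, 5, 2.5, 1.25 μM) plus LPS 500 ng mL−1 for 4 h. Lysed in IP buffer with 1 mM PMSF, protein by BCA. Run on 12.5% SDS-PAGE and blotted. Phospho and total ERK1/2 (Thr202/Tyr204), p38 (Thr180/Tyr182), IκBα (Ser32/36) and NF-κB p65 detected by ECL. Mean ± SD, n = 3.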

[11] = molecular target: Mitogen-activated protein kinase 1 and 3 (ERK2 and ERK1) (Mus musculus) (UniProt P63085+Q63844); experiment: Inhibition of LPS-induced ERK1/2 phosphorylation in mouse RAW264.7 cells after 4 hrs by Western blot analysis; format: cell-based; in short: as §3
[12] = molecular target: MAP kinase p38 (Mus musculus) (UniProt P47811+O08911+Q9WUI1+Q9Z1B7); experiment: Inhibition of LPS-induced p38 MAPK phosphorylation in mouse RAW264.7 cells after 4 hrs by Western blot analysis; format: cell-based; in short: as §3
RAW264.7 [13] = experiment: Antiinflammatory activity in LPS-induced mouse RAW264.7 cells assessed as IL-6 levels at 10 uM pretreated for 2 hrs followed by LPS stimulation and measured after 12 hrs by ELISA (reference value: 1394 +/- 62.6 pg/ml); format: functional; in short: as §1
RAW264.7 [14] = experiment: Antiinflammatory activity in LPS-induced mouse RAW264.7 cells assessed as IL-6 levels at 1.25 uM pretreated for 2 hrs followed by LPS stimulation and measured after 6 hrs by ELISA (reference value: 472.3 +/- 25.8 pg/ml); format: functional; in short: as §1
RAW264.7 [15] = experiment: Antiinflammatory activity in LPS-induced mouse RAW264.7 cells assessed as IL-6 levels at 2.5 uM pretreated for 2 hrs followed by LPS stimulation and measured after 6 hrs by ELISA (reference value: 472.3 +/- 25.8 pg/ml); format: functional; in short: as §1
RAW264.7 [16] = experiment: Antiinflammatory activity in LPS-induced mouse RAW264.7 cells assessed as IL-6 levels at 2.5 uM pretreated for 2 hrs followed by LPS stimulation and measured after 12 hrs by ELISA (reference value: 1394 +/- 62.6 pg/ml); format: functional; in short: as §1
RAW264.7 [17] = experiment: Antiinflammatory activity in LPS-induced mouse RAW264.7 cells assessed as IL-6 levels at 5 uM pretreated for 2 hrs followed by LPS stimulation and measured after 24 hrs by ELISA (reference value: 1966.6 +/- 102.3 pg/ml); format: functional; in short: as §1
RAW264.7 [18] = experiment: Antiinflammatory activity in LPS-induced mouse RAW264.7 cells assessed as IL-6 levels at 1.25 uM pretreated for 2 hrs followed by LPS stimulation and measured after 24 hrs by ELISA (reference value: 1966.6 +/- 102.3 pg/ml); format: functional; in short: as §1

Sequence of Mitogen-activated protein kinase 1 and 3 (ERK2 and ERK1) (Mus musculus) (P63085 whole entry, looked up): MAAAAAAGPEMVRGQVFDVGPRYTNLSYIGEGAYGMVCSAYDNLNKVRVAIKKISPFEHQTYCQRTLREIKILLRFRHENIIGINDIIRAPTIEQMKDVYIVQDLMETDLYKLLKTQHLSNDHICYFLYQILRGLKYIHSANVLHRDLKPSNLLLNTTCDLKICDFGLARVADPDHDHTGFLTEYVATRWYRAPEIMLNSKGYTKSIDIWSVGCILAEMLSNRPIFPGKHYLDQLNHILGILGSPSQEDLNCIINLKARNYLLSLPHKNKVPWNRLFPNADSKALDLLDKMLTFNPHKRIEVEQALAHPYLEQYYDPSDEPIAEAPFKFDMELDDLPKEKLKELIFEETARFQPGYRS
Sequence of Mitogen-activated protein kinase 1 and 3 (ERK2 and ERK1) (Mus musculus) (Q63844 whole entry, looked up): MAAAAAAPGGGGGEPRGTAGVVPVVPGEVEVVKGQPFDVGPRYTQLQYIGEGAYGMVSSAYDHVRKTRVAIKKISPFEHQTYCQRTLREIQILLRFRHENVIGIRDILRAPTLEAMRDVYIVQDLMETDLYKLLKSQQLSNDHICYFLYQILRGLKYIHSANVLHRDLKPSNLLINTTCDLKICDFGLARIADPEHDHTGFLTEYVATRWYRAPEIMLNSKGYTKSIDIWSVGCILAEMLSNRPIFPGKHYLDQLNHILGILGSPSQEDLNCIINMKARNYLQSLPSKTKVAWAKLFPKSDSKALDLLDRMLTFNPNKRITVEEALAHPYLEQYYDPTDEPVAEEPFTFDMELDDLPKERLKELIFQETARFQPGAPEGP

Structure (SMILES)	Activity (RAW264.7 [1]) [pg/mL]	Activity (RAW264.7 [2]) [pg/mL]	Activity (RAW264.7 [3]) [pg/mL]	viability at 48 h, 10 µM [4] [%]	Activity (RAW264.7 [5]) [pg/mL]	Activity (RAW264.7 [6]) [pg/mL]	Activity (RAW264.7 [7]) [pg/mL]	Activity (Danio rerio [8])	Activity (Danio rerio [9])	inhibition [10]	inhibition [11]	inhibition [12]	Activity (RAW264.7 [13]) [pg/mL]	Activity (RAW264.7 [14]) [pg/mL]	Activity (RAW264.7 [15]) [pg/mL]	Activity (RAW264.7 [16]) [pg/mL]	Activity (RAW264.7 [17]) [pg/mL]	Activity (RAW264.7 [18]) [pg/mL]
CC1=C[C@H](O/C=C2/C(=O)O[C@@H]3c4ccccc4C[C@H]23)OC1=O	4388.3	4276.9	4140.7	100	9085.5	9397.7	9565.4	Active	Active	Dose-dependent effect	Dose-dependent effect	Dose-dependent effect	869	461.2	433.6	1267.7	1499.2	1892.3
CC1=C[C@@H](O/C=C2/C(=O)O[C@H]3c4ccccc4C[C@@H]23)OC1=O	4367.3	4307.9	4209.3	99.2	9318.5	9444.5	9582.9	Active	Active	Dose-dependent effect	Dose-dependent effect	Dose-dependent effect	998.2	470.1	447.9	1296	1561.1	1936.5
